Test results from ChEMBL document CHEMBL4017522, “Stilbene Boronic Acids Form a Covalent Bond with Human Transthyretin and Inhibit Its Aggregation” (J Med Chem, 2017).
Active and inactive are the calls of the source. The calls are words filed in the database; no cut-off is given here.

What was measured:
[1] = target: T1, Transthyretin (Homo sapiens, UniProt P02766); assay: Competitive binding affinity to human wild type TTR expressed in Escherichia coli BL-21 assessed as equilibrium dissociation constant of second site in presence of ANS by spectrofluorometer
[2] = target: T1, Transthyretin; assay: Inhibition of human wild type TTR expressed in Escherichia coli BL-21 assessed as fibril formation at 7.2 uM incubated for 30 mins measured after 96 hrs by light scattering method relative to control; design: scale not given: the % may be the effect or the level left
Outline: (§1)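 Ligand (7.2 or 14.4 μM) preincubated 30 min with TTR tetramers (7.2 μM, wild-type or V30M), then diluted twofold into 50 mM sodium acetate, pH 4.4, 100 mM KCl. Turbidity read as A400 at 0 and 96 h, four replicates; percent fibril formation = ligand-well A400 gain over DMF vehicle-well gain ×100, standard deviations propagated.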

[3] = target: T1, Transthyretin; assay: Inhibition human wild type TTR expressed in Escherichia coli BL-21 assessed as fibril formation at 14.4 uM incubated for 30 mins after 96 hrs by light scattering method relative to control; design: scale not given: the % may be the effect or the level left; outline: as §1
[4] = tested on: Transthyretin (Homo sapiens), P02766 [V50M]; assay: Inhibition of human TTR V30M mutant expressed in Escherichia coli BL-21 assessed as fibril formation at 7.2 uM incubated for 30 mins measured after 96 hrs by light scattering method relative to control; design: scale not given: the % may be the effect or the level left
[5] = tested on: Transthyretin (Homo sapiens), P02766 [V50M]; assay: Inhibition of human TTR V30M mutant expressed in Escherichia coli BL-21 assessed as fibril formation at 14.4 uM incubated for 30 mins measured after 96 hrs by light scattering method relative to control; design: scale not given: the % may be the effect or the level left
[6] = target: T1, Transthyretin; assay: Reversible binding affinity to human wild type TTR expressed in Escherichia coli BL-21 at 360 uM by mass spectrometry

Row | SMILES | Kd [1] [nM] | Activity [2] [%] | Activity [3] [%] | Activity [4] [%] | Activity [5] [%] | Activity [6]
1 | Oc1ccc(/C=C/c2cc(O)cc(O)c2)cc1 [RESVERATROL] | 470 | 28 | 9 | – | – | –
2 | O=C(O)c1ccc2nc(-c3cc(Cl)cc(Cl)c3)oc2c1 | – | 22 | 0 | 5 | 8 | –
3 | Oc1ccc(/C=C/c2ccc(O)cc2Cl)c(Cl)c1 | 820 | 30 | 12 | 62 | 27 | –
4 | Oc1cc(O)cc(/C=C/c2ccc(O)cc2Cl)c1 | 730 | 22 | 7 | 44 | 14 | –
5 | O=C(O)c1cccc(/C=C/c2ccc(O)cc2)c1 | 1800 | 75 | 77 | 112 | 120 | –
6 | OB(O)c1ccc(/C=C/c2cc(O)cc(O)c2)cc1 | 470 | 21 | 9 | 48 | 23 | –
7 | OB(O)c1cccc(/C=C/c2ccc(B(O)O)cc2Cl)c1 | – | 26 | 10 | 54 | 16 | –
8 | O=C(O)c1cccc(/C=C/c2ccc(B(O)O)cc2Cl)c1 | 450 | 16 | 4 | 32 | 10 | –
9 | OB(O)c1ccc(/C=C/c2cc(O)cc(O)c2)c(Cl)c1 | 440 | 19 | 4 | 36 | 12 | –
10 | O=C(O)c1cccc(/C=C/c2ccc(B(O)O)cc2)c1 | 990 | 21 | 11 | 48 | 28 | –
11 | O=C(O)c1cccc(/C=C/c2ccc(O)cc2Cl)c1 | 470 | 21 | 3 | 41 | 9 | –
12 | OB(O)c1ccc(/C=C/c2ccc(B(O)O)cc2Cl)c(Cl)c1 | 470 | 20 | 3 | 32 | 8 | Active
